PGC1a acetyl up = raises PGC1a acetylation signal in U2OS cells; activation, % at 15.6 µM; actives 0.21% (n = 350,000); AID 651723; U2OS PGC1a acetylation AlphaScreen, overnight;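 active = every replicate reaching activation of at least 50%, whatever the mean replicate activation; inconclusive = replicates that disagree or another doubt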;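 also: hits raise the AlphaScreen acetylation signal above neutral controls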
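Test system: U2OS cells expressing flag-PGC1a plus GCN5; Amount: 7000 U2OS cells per well; Compound: single test concentration per compound; Incubation: compound overnight at 37 °C, each detection step 1 h RT; Signal: AlphaScreen lysate read.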
Hep G6PC suppr = PGC-1a acetylation activator altering hepatocyte G6PC expression. 240 tested, under 10 active. primary mouse hepatocytes, G6PC mRNA qPCR, forskolin. shares compounds with PGC1a acetyl up. AID 743463. G6PC suppression (normalized activity, % of positive control; higher = more suppression), % at 26 µM;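 active = dose curves showing G6PC suppression whose half-maximal dose is at most twice the top valid dose; inconclusive = flat curves with moderate negative activity, or unreliable fits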;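 also: G6PC expression relative to GAPDH housekeeping gene as delta delta Ct; 0% = median of neutral control wells and 100% = median of positive control wells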
Hep PCK1 suppr = hepatocyte PCK1 expression change via PGC-1a acetylation activation; shares compounds with PGC1a acetyl up; primary mouse hepatocytes, PCK1 mRNA qPCR, forskolin-stimulated; PCK1 expression decrease, unspecified at 26 µM; 230 tested, under 10 active;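 active = compounds lowering PCK1 expression whose fitted half-maximal concentration is at most twice the top tested dose; inconclusive = flat fit with moderate opposite-direction effect, or poor fit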;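 also: values are delta delta Ct of PCK1 relative to GAPDH; higher delta delta Ct means lower PCK1 expression so positive values indicate hits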
Hep PGC-1a down = PGC-1a acetylation activators affecting PGC-1a expression in hepatocytes; shares compounds with PGC1a acetyl up; AID 743467; primary mouse hepatocytes, PGC-1a mRNA qPCR, forskolin; top dose 26 µM; max activity (PGC-1a expression decrease), %; 240 tested, under 10 active;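 active = compound lowering PGC-1a expression with fitted half-maximal concentration at most twice its top tested dose; inconclusive = flat curve with moderate opposite-direction effect, or poor fit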;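 also: 0% = neutral control wells median and 100% = positive control wells median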
* marks the source's active call; other numbers are inactive results; ? = inconclusive; . = no result given; [ ] = another dose, or the depositor's remark. The list is a sample of the results.

SMILES | PGC1a acetyl up | Hep PCK1 suppr | Hep PGC-1a down | others
O=C(NN=C1c2ccccc2-c2ccccc21)c1ccccc1Br | -66 | . | .
CC(=O)c1ccc(NC(=O)N2CCc3ccccc3C2)cc1 | 269* | -13 | 45 | Hep G6PC suppr=45
O=C(Nc1ccc2c(c1)OCO2)C1CCN(c2ccc(S(=O)(=O)N3CCOCC3)cc2)CC1 | -48 | 0.28 | 41 | Hep G6PC suppr=-45
COC(=O)c1c(C)oc(C)c1S(=O)(=O)Nc1ccccc1 | -50 | . | .
C[C@H](CO)N1C[C@H](C)[C@H](CN(C)C(=O)NC2CCCCC2)Oc2cc(C#Cc3cccc(F)c3)ccc2S1(=O)=O | -48 | . | .
Cc1[nH]nc2ncc(C(=O)c3ccccc3O)cc12 | -45 | . | .
O=C1CCCc2ccccc2N1Cc1ccc(Cl)cc1Cl | -56 | . | .
CSCC(=O)N1CCCC(CO)(Cc2ccccc2C)C1 (stereo not given) | -109 | . | .
CC(C)C[C@H]1CNC(=S)N1CC1CCCN1C[C@H](Cc1ccccc1)N1C[C@H](Cc2ccc(O)cc2)N(CC2CCCCCC2)C1=S (stereo not given in full) | -51 | . | .
O=C(C[C@@H]1C[C@@H]2c3cc(NC(=O)C4CCC4)ccc3O[C@@H]2[C@@H](CO)O1)NCc1ccc(-c2ccccc2)cc1 | -80 | . | .
COc1ccc(C(CNC(=O)c2cccc(N(C)C)c2)N2CCCC2)cc1 (stereo not given) | -47 | 121 | 28 | Hep G6PC suppr=176
CC(C)N1CCc2c(sc(NC(=O)C3CCCCC3)c2C(N)=O)C1 | -44 | . | .
C=C1C(=O)[C@]23C[C@H]1CCC2[C@@]1(C)C(C[C@@H]3O)[C@](C)(C(=O)OC)CC[C@@H]1OC(C)=O (stereo not given in full) | -103 | . | .
Cc1nc(N2CCN(S(=O)(=O)c3ccc(F)cc3)CC2)c2c(-c3cccs3)csc2n1 | 83* | 369 | 176 | Hep G6PC suppr=307
O=C(Cc1ccccc1)Nc1ccc(NC(=O)c2ccco2)nc1 | ? | -48 | 84 | Hep G6PC suppr=-6
COc1ccc2cc3c(N)nn(C(=O)c4ccccc4Cl)c3nc2c1 | -42 | . | .
COCC(=O)Nc1ccc2c(c1)OC[C@@H](C)N(CCc1ccccc1)C[C@H](C)[C@H](OC)CN(C)C2=O | -46 | . | .
CCOC(=O)C1(Cc2cccc(F)c2)CCN(Cc2ccc(COC)o2)CC1 | -45 | . | .
Cc1ccc2nc(SCC(=O)Nc3ccc(F)cc3)nc(=O)n2c1 | -76 | . | .
COc1ccc(-c2nc(N)c(C#N)c(-c3cccnc3)c2C)cc1 | ? | 7.5 | 40 | Hep G6PC suppr=2
COc1ccc(C(c2nnnn2C2CCCC2)N2CCC(C)CC2)c(OC)c1 (stereo not given) | 100* | 137 | 134 | Hep G6PC suppr=100
CC1OC(CC(=O)O)CC2=C1C(=O)c1c(O)cccc1C2=O (stereo not given) | -75 | . | .
COc1ccc(OC)c(/C=N/NC(=O)c2[nH]ncc2Br)c1 | -44 | . | .
O=C(Nc1ccc(N2CCN(Cc3ccccc3F)CC2)cc1)c1ccc([N+](=O)[O-])o1 | -73 | . | .
CN1CCN(C(=O)c2sc(=S)n(-c3ccccc3)c2N)CC1 | -63 | . | .
SMILES | PGC1a acetyl up | Hep PCK1 suppr | Hep PGC-1a down | others
CN(C)C(=O)C[C@H]1CC[C@@H](NC(=O)C2CCC2)[C@H](CO)O1 | -46 | . | .
COc1ccc(C(NC(=O)c2c(F)c(F)c(F)c(F)c2F)c2ccccc2)cc1 (stereo not given) | -85 | . | .
COc1ccc(S(=O)(=O)N(C)C[C@@H]2Oc3ccc(NC(=O)CCN4CCOCC4)cc3C(=O)N([C@H](C)CO)C[C@H]2C)cc1 | -50 | . | .
Cc1ccc(S(=O)(=O)N[C@H]2C=C[C@H](CC(=O)NCCN3CCCCC3)O[C@H]2CO)cc1 | -46 | . | .
C[C@@H]1CN([C@@H](C)CO)C(=O)c2c(c3ccccc3n2C)-c2ccccc2CO[C@@H]1CN(C)C(=O)Nc1cccc(C(F)(F)F)c1 | 79* | 45[23.5 µM] | 58 | Hep G6PC suppr=103[23.5 µM]
c1csc(CNc2ncnc3ccc(-c4ccoc4)cc23)c1 | -50 | . | .
O=C1/C(=C/c2ccncc2)CCC/C1=C\c1ccncc1 | -78 | . | .
CCOC(=O)C(C)n1cnc2c(nnn2-c2ccc(C)cc2)c1=O (stereo not given) | -67 | -31[8 µM] | ? | Hep G6PC suppr=52
O=C(O)C1CCCN1S(=O)(=O)c1ccc(Br)s1 (stereo not given) (tested in a mixture with another compound) | -42 | . | .
c1cncc(CNc2ncnc3ccc(-c4ccoc4)cc23)c1 | -55 | . | .
O=C(NC(=S)Nc1cc(Cl)ccc1O)c1cccc(Br)c1 | -56 | . | .
COc1ccc(/C=N/NC(=O)c2ccn[nH]2)cc1CN1CCOCC1 | -43 | . | .
O=C(O)/C=C/c1cnc[nH]1 | -106 | . | .
O=C1c2ccccc2-c2c1cccc2C(=O)N1CCN(C(=O)c2ccco2)CC1 | -43 | . | .
CCOC(=O)N(O)c1ccc(C=Cc2ccccc2)cc1 | -49 | . | .
CC(=O)N1CCN(C(C)=O)C1c1ccccc1 | -47 | . | .
CCn1c(SCC(=O)Nc2ccc(NC(=O)c3ccco3)cc2)nnc1-c1cccs1 | 124* | -8.6 | 52 | Hep G6PC suppr=7
Cc1nonc1NC(=O)CSc1nc(C2CCCCC2)nc2ccccc12 | -55 | . | .
O=C(N/N=C/c1ccc(O)c2ncccc12)c1cccc(Br)c1 | -67 | . | .
COc1cc(/C=N/NC(=O)c2ccc(O)cc2)ccc1OCC(=O)Nc1cccc([N+](=O)[O-])c1 | -52 | . | .
CCn1c(Cl)c(C=O)s/c1=N\S(=O)(=O)c1ccccc1 | -78 | . | .
O=C(CCn1nnc2ccccc21)Nc1nnc(Cc2ccccc2)s1 | 63* | . | ? | Hep G6PC suppr=-50
Cc1ccc(NC(=O)CN2CCC(NC(=O)Cc3ccccc3)CC2)c(C)c1 | 141* | 14 | 38 | Hep G6PC suppr=23
CN(C)CCCN(C(=O)CCOc1ccccc1)c1nc2ccc(F)cc2s1 | -50 | . | .
CN(C)/C=N/c1nc2nccc(-c3ccccn3)n2n1 | -47 | . | .
O=C(CSc1nnc(-c2ccco2)n1-c1ccccc1)Nc1c(Cl)cc(Cl)cc1C(=O)O | -52 | . | .
C[C@@H]1CCCCO[C@@H](CN(C)C(=O)c2ccncc2)[C@@H](C)CN([C@H](C)CO)C(=O)c2cc(NC(=O)CCCCCC(=O)Nc3ccccc3N)ccc2O1 | -99 | . | .
COC(=O)c1ccc(OC)c(OC2CCCC2)c1 | -89 | . | .
